Assay results reported in ChEMBL document CHEMBL1136891, “1,3-dialkyl-8-N-substituted benzyloxycarbonylamino-9-deazaxanthines as potent adenosine receptor ligands: Design, synthesis, structure-affinity and structure-selectivity relationships” (Bioorg Med Chem, 2009).
≈ marks a conversion by molar mass, not a printed value.

Experiments:
Adenosine receptor A2b [1] = target: T1, Adenosine receptor A2b (Homo sapiens, UniProt P29275); assay: Displacement of [3H]DPCPX from human recombinant adenosine A2B receptor expressed in HEK293 cells by beta scintillation counter; format: cell-based
T1 sequence (P29275 whole entry): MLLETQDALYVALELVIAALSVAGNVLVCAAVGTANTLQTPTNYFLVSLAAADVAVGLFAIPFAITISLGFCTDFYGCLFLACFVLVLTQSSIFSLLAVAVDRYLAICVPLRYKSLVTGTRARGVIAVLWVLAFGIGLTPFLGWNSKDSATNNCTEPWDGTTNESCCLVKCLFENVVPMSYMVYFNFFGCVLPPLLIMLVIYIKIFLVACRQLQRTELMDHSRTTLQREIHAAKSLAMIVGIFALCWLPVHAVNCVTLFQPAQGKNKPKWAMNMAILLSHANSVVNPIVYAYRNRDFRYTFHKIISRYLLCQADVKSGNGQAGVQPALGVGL
Method in brief: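 Competition binding on membranes from transfected HEK-293 cells expressing hA2B, using 35 nM [3H]DPCPX. Non-specific binding was defined with NECA. Incubation was 30 min at 25 °C, followed by filtration and scintillation counting. Ki values are means of two independent experiments in duplicate.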

Adenosine receptor A2a [2] = target: T2, Adenosine receptor A2a (Homo sapiens, UniProt P29274); assay: Displacement of [3H]ZM241385 from human recombinant adenosine A2A receptor expressed in HeLa cells by beta scintillation counter; format: cell-based
Homo sapiens = organism: Homo sapiens; assay: Selectivity index, ratio of Ki for human recombinant adenosine A2A receptor to Ki for human recombinant adenosine A2B receptor
Method in brief: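 Competition binding on membranes at 25 °C for 30 min, then filtration and beta scintillation counting. hA2A: transfected HeLa cells, 3 nM [3H]ZM241385, non-specific binding with 50 µM NECA. hA2B: transfected HEK-293 cells, 35 nM [3H]DPCPX, non-specific binding with 400 µM NECA. Ki values are means of two independent duplicate experiments. SI = Ki hA2A / Ki hA2B.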

Adenosine receptor A1 = target: T3, Adenosine receptor A1 (Homo sapiens, UniProt P30542); assay: Displacement of [3H]DPCPX from human recombinant adenosine A1 receptor expressed in CHO cells by beta scintillation counter; format: cell-based
T3 sequence (P30542 whole entry): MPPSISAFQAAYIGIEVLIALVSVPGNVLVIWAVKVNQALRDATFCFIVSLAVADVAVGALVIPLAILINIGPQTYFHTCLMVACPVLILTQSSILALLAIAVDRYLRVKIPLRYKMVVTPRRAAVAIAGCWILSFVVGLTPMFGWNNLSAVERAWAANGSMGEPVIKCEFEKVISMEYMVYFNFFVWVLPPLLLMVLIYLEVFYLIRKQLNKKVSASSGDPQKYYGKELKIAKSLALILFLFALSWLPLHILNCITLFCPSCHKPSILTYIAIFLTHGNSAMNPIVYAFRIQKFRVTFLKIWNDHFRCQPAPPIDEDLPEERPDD
Method in brief: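 Membranes from CHO cells expressing hA1, labelled with 2 nM [3H]DPCPX. Non-specific binding was defined with excess (R)-PIA. Incubated 25 °C for 60 min, then filtered and counted. Ki values are means of two independent experiments with duplicate points.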

Adenosine receptor A3 = target: T4, Adenosine receptor A3 (Homo sapiens, UniProt P0DMS8); assay: Displacement of [3H]NECA from human recombinant adenosine A3 receptor expressed in HeLa cells by beta scintillation counter; format: cell-based
T4 sequence (P0DMS8 whole entry): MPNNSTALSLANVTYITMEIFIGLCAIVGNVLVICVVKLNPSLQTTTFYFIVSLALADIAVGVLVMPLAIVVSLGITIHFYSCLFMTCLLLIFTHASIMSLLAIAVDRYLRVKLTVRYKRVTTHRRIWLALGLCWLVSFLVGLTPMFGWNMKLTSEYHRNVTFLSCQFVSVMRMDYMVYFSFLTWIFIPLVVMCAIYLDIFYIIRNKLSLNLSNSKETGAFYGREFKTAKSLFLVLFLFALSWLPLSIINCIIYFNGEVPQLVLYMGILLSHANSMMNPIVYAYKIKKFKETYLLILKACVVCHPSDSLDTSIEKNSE
Method in brief: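 HeLa-hA3 membranes labelled with 30 nM [3H]NECA. Non-specific binding was defined with (R)-PIA. Incubation was 180 min at 25 °C, then filtration and scintillation counting. Ki values are means of two independent experiments with duplicate points.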

[3] = target: T5, Adenosine receptor A2b (Homo sapiens) (UniProt P29275); assay: Displacement of [3H]DPCPX from human recombinant adenosine A2B receptor expressed in HEK293 cells at 1 uM by beta scintillation counter; format: cell-based
T5 sequence (whole entry): T1 sequence (P29275 whole entry)

[4] = Solubility in water; format: physicochemical
Method in brief: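 Compound stock at 1 mg/ml in DMSO, added in small portions (typically 14 additions) to 50 mM Tris/HCl pH 7.4 at room temperature, keeping final DMSO below 5%. Precipitation was detected as light-scattering absorbance at 600–820 nm. The solubility limit was taken from a bilinear fit of absorbance versus DMSO added. Mean ± SEM of two assays.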

Adenosine receptor A2a [5] = target: T2, Adenosine receptor A2a; assay: Displacement of [3H]ZM241385 from human recombinant adenosine A2A receptor expressed in HeLa cells at 1 uM by beta scintillation counter
Adenosine receptor A2a [6] = target: Adenosine receptor A2a (Rattus norvegicus, UniProt P30543); assay: Antagonist activity at adenosine A2A receptor in Wistar-Kyoto rat aorta assessed as inhibition of phenylephrine-induced contraction treated 30 mins before phenylephrine challenge measured after 60 mins
Adenosine receptor A2b [7] = target: T6, Adenosine receptor A2b (Rattus norvegicus, UniProt P29276); assay: Antagonist activity at adenosine A2B receptor in Wistar-Kyoto rat colon assessed as inhibition of NECA-induced relaxation after 30 mins; details: read-out: pA2 (converted)
T6 sequence (P29276 whole entry): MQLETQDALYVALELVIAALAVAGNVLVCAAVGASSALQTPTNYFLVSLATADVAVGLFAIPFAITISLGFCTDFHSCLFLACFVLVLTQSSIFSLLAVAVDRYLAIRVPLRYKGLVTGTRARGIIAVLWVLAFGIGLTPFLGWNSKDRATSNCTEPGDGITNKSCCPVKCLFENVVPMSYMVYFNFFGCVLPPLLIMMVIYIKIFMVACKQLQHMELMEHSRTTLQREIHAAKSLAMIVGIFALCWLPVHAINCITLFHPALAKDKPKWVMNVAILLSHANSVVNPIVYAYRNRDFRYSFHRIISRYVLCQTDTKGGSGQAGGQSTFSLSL

T2 sequence (P29274 whole entry): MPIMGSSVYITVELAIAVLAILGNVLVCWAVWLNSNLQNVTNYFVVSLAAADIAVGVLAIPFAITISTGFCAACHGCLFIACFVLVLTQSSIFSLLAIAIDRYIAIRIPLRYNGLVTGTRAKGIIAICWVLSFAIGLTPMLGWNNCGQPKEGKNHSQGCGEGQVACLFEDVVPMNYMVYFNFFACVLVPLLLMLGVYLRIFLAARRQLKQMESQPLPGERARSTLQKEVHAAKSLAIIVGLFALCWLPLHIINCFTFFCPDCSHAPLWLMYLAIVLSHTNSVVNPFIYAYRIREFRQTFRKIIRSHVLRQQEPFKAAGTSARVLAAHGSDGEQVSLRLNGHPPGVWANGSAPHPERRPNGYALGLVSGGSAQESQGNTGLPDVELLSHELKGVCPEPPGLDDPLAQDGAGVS
Adenosine receptor A2a (Rattus norvegicus, UniProt P30543), sequence (P30543 whole entry): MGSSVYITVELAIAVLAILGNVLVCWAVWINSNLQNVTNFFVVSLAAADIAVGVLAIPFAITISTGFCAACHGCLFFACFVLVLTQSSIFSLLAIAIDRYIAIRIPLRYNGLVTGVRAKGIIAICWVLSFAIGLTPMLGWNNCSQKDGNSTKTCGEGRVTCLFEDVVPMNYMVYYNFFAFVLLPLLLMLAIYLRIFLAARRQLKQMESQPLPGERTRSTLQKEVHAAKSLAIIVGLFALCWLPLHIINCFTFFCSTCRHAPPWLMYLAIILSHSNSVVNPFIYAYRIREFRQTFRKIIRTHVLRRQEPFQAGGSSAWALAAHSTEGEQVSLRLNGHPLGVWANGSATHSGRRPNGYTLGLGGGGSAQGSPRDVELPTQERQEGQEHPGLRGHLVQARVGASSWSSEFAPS

Row | SMILES | Ki (Adenosine receptor A2b [1]) [nM] | Ki (Adenosine receptor A2a [2]) [nM] | Ratio Ki (Homo sapiens) | Ki (Adenosine receptor A1) [nM] | Ki (Adenosine receptor A3) [nM] | inhibition [3] [%] | solubility [4] [µg/mL] | inhibition (Adenosine receptor A2a [5]) [%] | Kb (Adenosine receptor A2a [6]) [nM] | Kb (Adenosine receptor A2b [7]) [nM]
1 | CCCn1c(=O)c2[nH]c(-c3ccc(COC(=O)Nc4ccc(F)cc4)cc3)cc2n(CCC)c1=O | 2 | 118 | 59 | 0.4 | 71 | – | – | – | – | –
2 | CCCn1c(=O)c2[nH]c(-c3ccc(COC(=O)Nc4cc[nH]n4)cc3)cc2n(CCC)c1=O | 5.9 | 10 | 1.7 | – | – | – | – | – | – | –
3 | Cn1c(=O)c2[nH]c(-c3ccc(COC(=O)Nc4ccccn4)cc3)cc2n(C)c1=O | 81.3 | 490 | 6 | – | – | – | – | – | – | –
4 | Cn1c(=O)c2[nH]c(-c3ccc(COC(=O)Nc4ccc(F)cc4)cc3)cc2n(C)c1=O | 9.5 | 72.4 | 7.6 | 17.8 | 871 | – | – | – | – | –
5 | CCCn1c(=O)c2[nH]c(-c3ccc(COC(=O)Nc4ccon4)cc3)cc2n(CCC)c1=O | 1.7 | 21.9 | 12.9 | – | – | – | – | – | – | –
6 | CCCn1c(=O)c2[nH]c(-c3ccc(COC(=O)N4CCN(c5ccccc5)CC4)cc3)cc2n(CCC)c1=O | – | 447 | – | – | – | 46 | – | – | – | –
7 | Cn1c(=O)c2[nH]c(-c3ccc(COC(=O)Nc4cccs4)cc3)cc2n(C)c1=O | 1 | 15.1 | 15.1 | – | – | – | – | – | – | –
8 | CCCn1c(=O)c2[nH]c(-c3ccc(COC(=O)N4CCN(c5cccc(Cl)c5)CC4)cc3)cc2n(CCC)c1=O | 24 | 28.2 | 1.2 | – | – | – | – | – | – | –
9 | Cn1c(=O)c2[nH]c(-c3ccc(COC(=O)Nc4ccccc4)cc3)cc2n(C)c1=O | 2.8 | 34.7 | 12.6 | 2.2 | 275 | – | – | – | – | –
10 | Cn1c(=O)c2[nH]c(-c3ccc(COC(=O)N4CCN(c5ccccc5)CC4)cc3)cc2n(C)c1=O | 11.5 | 132 | 11.5 | – | – | – | – | – | – | –
11 | Cn1c(=O)c2[nH]c(-c3ccc(COC(=O)NCc4ccccc4)cc3)cc2n(C)c1=O | 16.2 | 1000 | 61.6 | – | – | – | – | – | – | –
12 | CCCn1c(=O)c2[nH]c(-c3ccc(COC(=O)Nc4ccccc4)cc3)cc2n(CCC)c1=O | 7.1 | 28.8 | 4.1 | 20.4 | 331 | – | 27 (≈ 58.6 µM) | – | – | –
13 | CCCn1c(=O)c2[nH]c(-c3ccc(COC(=O)Nc4cccs4)cc3)cc2n(CCC)c1=O | 602 | 2240 | 3.7 | – | – | – | – | – | – | –
14 | CCCn1c(=O)c2[nH]c(-c3ccc(COC(=O)Nc4ccccc4)cc3)cc2n(C)c1=O | 13.8 | – | – | – | – | – | – | 15 | – | –
15 | Cn1c(=O)c2[nH]c(-c3ccc(COC(=O)N4CCc5ccccc5C4)cc3)cc2n(C)c1=O | 2.1 | 43.7 | 20.4 | – | – | – | – | – | – | –
16 | Cn1c(=O)c2[nH]c(-c3ccc(COC(=O)Nc4ccsc4)cc3)cc2n(C)c1=O | 0.8 | 10.5 | 12.6 | 10 | 363 | – | 21.5 (≈ 52.4 µM) | – | 28.2 | 2.19
17 | CCCn1c(=O)c2[nH]c(-c3ccc(COC(=O)N4CCN(c5ccc(F)cc5)CC4)cc3)cc2n(CCC)c1=O | 42.7 | 50.1 | 1.2 | – | – | – | – | – | – | –
18 | CCCn1c(=O)c2[nH]c(-c3ccc(COC(=O)Nc4ccsc4)cc3)cc2n(CCC)c1=O | 501 | 3310 | 6.6 | – | – | – | – | – | – | –
19 | CCCn1c(=O)c2[nH]c(-c3ccc(COC(=O)Nc4cnccn4)cc3)cc2n(CCC)c1=O | 7.8 | 35.5 | 4.6 | – | – | – | – | – | – | –
20 | Cn1c(=O)c2[nH]c(-c3ccc(COC(=O)Nc4ccco4)cc3)cc2n(C)c1=O | 3.2 | 18.2 | 5.6 | – | – | – | – | – | – | –
